Screening results: PubChem, Johns Hopkins Ion Channel Center
This is a sample that favours compounds with a hit; in the whole collection about 3.5% have one here.
MrgX1 antag: human MrgX1 receptor antagonism, primary screen; B-score at 10 µM; Q96LB2; 1.3% of 310,000 active; AID 588676; MRGX1-HEK293 calcium flux, Fluo-4, BAM8-22 antagonism; stronger effect = lower value;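 active = calcium-response B-score plate-corrected more than 3 library SD below zero, starting fluorescence within 5 deviations, no agonist response on first addition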;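 note: peak minus trough fluorescence over baseline after final BAM8-22 challenge near maximal dose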
Target sequence (Q96LB2 whole entry, looked up): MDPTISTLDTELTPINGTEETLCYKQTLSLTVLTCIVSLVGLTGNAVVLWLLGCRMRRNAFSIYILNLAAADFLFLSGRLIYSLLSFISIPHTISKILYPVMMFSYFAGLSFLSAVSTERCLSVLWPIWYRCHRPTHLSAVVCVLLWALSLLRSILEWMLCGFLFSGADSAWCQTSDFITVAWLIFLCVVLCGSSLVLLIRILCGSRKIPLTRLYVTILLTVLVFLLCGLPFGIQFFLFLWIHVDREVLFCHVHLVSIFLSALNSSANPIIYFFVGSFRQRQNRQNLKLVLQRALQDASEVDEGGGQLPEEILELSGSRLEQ
RGS4 pot: potentiators or activators of RGS4; HEK293 M3R/inducible RGS4, carbachol calcium flux Fluo4; stronger effect = lower value; B-score at 10 µM; 0.92% of 310,000 active; AID 463111;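 active = B-score of the integrated calcium signal more than 4 SD below the library mean, with starting fluorescence not abnormally high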;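 note: negative B-score means reduced calcium response which marks RGS4 activation or potentiation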
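test system = M3R-expressing HEK293 line, RGS4 induced by doxycycline | probe or stimulus = carbachol at ECmax as muscarinic agonist stimulus | timing = dye loading 30 min 37 °C, buffer rest 30 min RT | signal = calcium dye Fluo4 fluorescence | evaluation = B score from integrated fluorescence ratio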
RGS4 block: inhibitors of human RGS4; P49798; HEK293 M3R/RGS4 inducible, Fluo-4 calcium flux; stronger effect = higher value; triggered by carbachol at its EC20; B-score at 10 µM; 0.45% of 310,000 active; AID 463165;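 active = B-score, a plate-corrected calcium signal, over three deviations above library mean, with baseline fluorescence within five deviations of library mean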;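 note: RGS4 expression induced by doxycycline in cells with stable M3 receptor; B-score is computed from the integrated fluorescence ratio over baseline after carbachol; higher B-score means a larger calcium signal and so more RGS4 inhibition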
Target sequence (P49798 whole entry, looked up): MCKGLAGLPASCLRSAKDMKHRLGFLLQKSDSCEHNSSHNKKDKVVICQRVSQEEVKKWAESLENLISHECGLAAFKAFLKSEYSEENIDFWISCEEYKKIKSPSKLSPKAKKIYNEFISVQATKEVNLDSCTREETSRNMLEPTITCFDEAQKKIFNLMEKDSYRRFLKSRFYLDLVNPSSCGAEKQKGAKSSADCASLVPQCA
MrgX1 agonist: agonists of human MrgX1 receptor; Q96LB2; MrgX1-HEK293 cells, Fluo-4 calcium fluorescence, agonist mode; stronger effect = higher value; B-score at 10 µM; 0.44% of 310,000 active; AID 588627;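 active = calcium response B-score plate-corrected fluorescence ratio at least 3 library SD, with starting fluorescence B-score inside 5 SD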
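Test system: HEK293 cells stably expressing human MrgX1 receptor; Input: fifteen thousand cells per well; Dosing: compound delivered in addition one of three; Schedule: overnight seeding, then 1 h dark dye loading; Technique: Fluo-4 NW calcium fluorescence; Measure: B-scored fluorescence response ratio; Controls: positive and negative controls per plate.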
MrgX1 PAM: allosterically activates human MrgX1 receptor signaling; Q96LB2; B-score at 10 µM; AID 588675; 0.63% of 310,000 active; MrgX1-HEK293, Fluo-4 calcium flux, FDSS; stronger effect = higher value;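 active = plate-corrected calcium response at least 3 library SD above typical, normal starting fluorescence, not activating the receptor alone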;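 note: compound read alongside a low EC10 to EC30 dose of BAM8-22 agonist; peak minus trough fluorescence over baseline measured at the second addition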
The depositor's hits bear a star; i = inactive; nt = no result shown.

SMILES	MrgX1 antag	RGS4 pot	RGS4 block	MrgX1 agonist	MrgX1 PAM
O=C(O)CCC1c2cc3c4cc2OC2Oc5cc6c(cc51)C(CCC(=O)O)c1cc5c7cc1OC(O6)c1cc6cc(c1)Oc1cc(cc(C(=O)O)c1)Oc1cc8cc(c1)C(Oc1cc(c(cc1C5CCC(=O)O)C3CCC(=O)O)OC(O4)c1cc(cc(c1)Oc1cc(cc(C(=O)O)c1)O8)Oc1cc(cc(C(=O)O)c1)Oc1cc(cc2c1)Oc1cc(cc(C(=O)O)c1)O6)O7 (stereo not given)	i	i	i	29*	i
CN1CCCN(C(=O)c2cc(-c3cccc4ccccc34)nc3ccccc23)CC1	i	i	i	35*	i
COc1cc(OC)cc(C(=O)N[C@H](C(=O)OCC(=O)N2CCc3ccccc32)C(C)C)c1	i	i	i	i	i
Cn1c(COc2ccccc2)nnc1SCC(=O)NC1CCCC1	i	i	i	i	i
CCc1ccc(CN2CCC(Oc3ccc(C(=O)N4CCCCC4)cc3)CC2)cc1	i	-7.2*	i	i	i
O=C(COc1ccc2c3c(c(=O)oc2c1)CCC3)N[C@@H](Cc1ccccc1)C(=O)O	i	i	i	i	i
CC(=O)c1sc(NC(=O)C2COc3ccccc3O2)nc1C (stereo not given)	i	i	i	i	i
O=C(NC(=S)NCc1cccnc1)c1cc(Br)ccc1Cl	i	i	i	i	i
Cc1cc(/C=C2\SC(=S)N(Cc3ccco3)C2=O)c(C)n1-c1ccccc1	-4.5*	i	i	i	i
O=C1c2ccccc2-c2c1cccc2C(=O)N1CCCCC1	i	i	i	i	i
O=C(COc1ccc(Cl)cc1Cl)Nc1ccccc1F	i	-7.2*	i	i	i
Cc1nc(N2CCCCC2)c2c(C)c(C(=O)Nc3ccc4c(c3)OCCO4)sc2n1	i	-7*	i	i	i
NS(=O)(=O)c1ccc(CNC(=O)/C=C/c2cccc(Cl)c2)cc1	i	i	i	i	i
O=C(Nc1ccccc1)c1ccc[nH]1	i	i	i	i	i
Cc1cccc(NC(=O)CSc2nnc([C@@H](N)Cc3ccccc3)o2)c1C	i	i	i	i	i
CC1CCN(c2cc(C#N)c(C#N)cc2[N+](=O)[O-])CC1	i	i	i	i	11*
CCCCCCCOC(=O)C[N+](C)(C)CCOC1CC2CCC1(C)C2(C)C (stereo not given)	nt	-8.2*	i	nt	nt
CCOC(=O)C1=C(C)N=c2s/c(=C/c3ccc(OCC(=O)O)cc3)c(=O)n2C1c1ccc(F)cc1 (stereo not given)	i	-8.3*	i	i	i
Nn1c(SCc2ccccc2)nnc1-c1ccco1	-5.7*	i	i	i	i
O=C(OC1CCCCC1)c1ccc(NC(=O)C2CCCCC2)cc1	i	-7*	i	i	i
O=C(O)c1ccc(Nc2ncnc3scc(-c4ccccc4)c23)cc1	i	i	i	30*	i
CC(Oc1ccc(-c2ccccc2)c(F)c1)c1ccn(S(=O)(=O)c2ccc(Br)cc2)n1 (stereo not given)	-5.7*	i	i	i	i
COc1cccc(CNC(=O)C(=O)NCC(c2ccco2)N2CCOCC2)c1 (stereo not given)	i	i	i	i	i
COC(=O)c1cc(C(=O)OC)n(Cc2ccc(F)cc2)n1	i	i	i	i	i
O=C(/C=C/c1ccccc1)c1ccc2c(c1)OCCCCO2	i	i	i	i	16*
SMILES	MrgX1 antag	RGS4 pot	RGS4 block	MrgX1 agonist	MrgX1 PAM
C#CCOc1c(Br)cc(/C=N/O)cc1OCC	i	i	i	i	7.9*
CSc1ccc(S(=O)(=O)Nc2ccc(NC(C)=O)cc2)cc1	i	i	i	i	i
O=C(c1ccc(-c2ccccc2)cc1)C1CCCN(Cc2ccncc2)C1 (stereo not given)	i	i	i	i	i
O=S(=O)(c1cccs1)N1CCN(c2ccccc2)CC1	i	i	i	i	i
N#Cc1ccc2nc3c(nc2c1)CCCC3	i	i	i	i	i
Cc1cc2ncn(C(=O)c3c(-c4c(Cl)cccc4Cl)noc3C)c2cc1C	i	-7.2*	i	i	i
CCSc1nc2c(c(=O)n(C)c(=O)n2C)n1Cc1ccc(Cl)cc1	i	i	i	i	i
Cc1ccnc(NC(=O)Cn2cc([N+](=O)[O-])cn2)c1	i	i	i	i	i
COc1cccc(CNc2cccc3cccnc23)c1O	i	i	i	i	15*
COC(=O)c1c(N2C(=O)[C@H]3[C@@H](C2=O)[C@]2(C(=O)Nc4ccccc42)N2CCC[C@@H]32)sc(C)c1C	i	i	i	i	i
O=C(NNC1=C(C(=O)C(F)(F)F)CCC1)c1ccccc1O	i	i	i	i	i
CC1(C)CC(=O)C(C(c2ccco2)C2C(=O)CC(C)(C)CC2=O)C(=O)C1	-6.8*	i	i	i	i
CCCN1C(=O)/C(=C/C=C2\N(CC)c3ccccc3C2(C)C)SC1=S	i	i	i	i	12*
O=C(OCC(=O)N1CCCC1)c1c(Cl)ccc(Cl)c1Cl	i	i	i	i	i
O=[N+]([O-])c1ccc(/C=N/Nc2nc(NCc3ccccc3)nc(N3CCOCC3)n2)cc1	i	i	i	i	i
Cc1noc(NS(=O)(=O)c2ccc(NC(=O)c3cc(-c4ccccc4Cl)nc4ccccc34)cc2)c1C	i	i	i	39*	i
COCCn1nnnc1C(c1ccccc1OC)N1CCN(c2ccccc2F)CC1 (stereo not given)	i	i	i	i	i
Clc1ccc(SCc2cc(Cl)nc(-c3ccccc3)n2)cc1	i	-7*	i	i	i
N/C(=N/O)c1ccccc1N1CCC(Cc2ccccc2)CC1	i	i	i	i	i
O=C(NC1CCCCC1)C(c1ccc(F)cc1)N(Cc1ccccc1)C(=O)CN1C(=O)c2ccccc2S1(=O)=O (stereo not given)	i	i	i	i	i
CN1CCN(CCCNC(=O)c2ccc(/C=C3\Oc4ccccc4N(Cc4ccccc4F)C3=O)cc2)CC1	i	-8.3*	i	i	i
COc1cc(/C=C2/C(=N)N3OC(C)=CC3=NC2=O)ccc1OCCOc1ccc(C)cc1	-4.9*	i	i	i	i
